Twelve compounds from ChEMBL document CHEMBL3792315, “Potent, Selective, and CNS-Penetrant Tetrasubstituted Cyclopropane Class IIa Histone Deacetylase (HDAC) Inhibitors” (ACS Med Chem Lett, 2016) can be followed below.

Series [1] concerns Muscle tissue. Description: Dose normalized Cmax in C57Bl/6 mouse muscle at 10 mg/kg, po. Format: ADME, organism-based. The following applies: in vivo. The method in brief: (§1)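 A single 10 mg/kg oral gavage dose was given to fed male C57Bl/6 mice. Concentrations were measured in plasma, brain and muscle to derive Cmax, Tmax and AUC, with Cmax and AUC normalised to dose.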
Series [2] has as its system Muscle tissue. Put plainly: Dose normalized AUC in C57Bl/6 mouse muscle at 10 mg/kg, po. Format: ADME, organism-based. The following applies: in vivo. The method in brief: as §1
Series [3] concerns Plasma. Description: Dose normalized Cmax in C57Bl/6 mouse plasma at 10 mg/kg, po. Type of series: ADME, organism-based. To be noted: in vivo. In a few lines:
as §1

The test system of series [4] is Brain. Description: Dose normalized Cmax in C57Bl/6 mouse brain at 10 mg/kg, po. The following applies: in vivo. Format: ADME, organism-based. The method in brief:
as §1

Series [5] in a line: Oral bioavailability in C57Bl/6 mouse plasma at 10 mg/kg. Format: ADME, organism-based.
The nature of series [6]: Tmax in C57Bl/6 mouse brain at 10 mg/kg, po. Type of series: ADME, organism-based. In a few lines:
as §1

In series [7] the test system is Plasma. Put plainly: Dose normalized AUC in C57Bl/6 mouse plasma at 10 mg/kg, po. Type of series: ADME, organism-based. To be noted: in vivo. In a few lines:
as §1

Series [8] is described as follows: Tmax in C57Bl/6 mouse muscle at 10 mg/kg, po. Format: ADME, organism-based, Muscle tissue. In a few lines: as §1
Series [9] is described as follows: Tmax in C57Bl/6 mouse plasma at 10 mg/kg, po. Type of series: ADME, organism-based. In a few lines: as §1
A short description of series [10]: Volume of distribution at steady state in C57Bl/6 mouse plasma at 1 mg/kg, iv. Type of series: ADME, organism-based. To be noted: read-out: Vdss. The method in brief:
(§2)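 Fed male C57Bl/6 mice were dosed intravenously, and plasma was sampled to derive half-life, plasma clearance and steady-state volume of distribution. The iv dose differed per compound (5, 1 or 2.5 mg/kg).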

Series [11] concerns Brain. Description: Dose normalized AUC in C57Bl/6 mouse brain at 10 mg/kg, po. Format: ADME, organism-based. To be noted: in vivo. The method in brief:
as §1

Series [12] in a line: Apparent permeability across apical to basolateral side in MDCK cells expressing MDR1. To be noted: dog. Format: ADME, cell-based, Canis lupus familiaris.
The nature of series [13]: Volume of distribution at steady state in C57Bl/6 mouse plasma at 5 mg/kg, iv. Format: ADME, organism-based. To be noted: read-out: Vdss. The method in brief: as §2
Series [14] in a line: Volume of distribution at steady state in C57Bl/6 mouse plasma at 2.5 mg/kg, iv. Format: ADME, organism-based. The following applies: read-out: Vdss. The method in brief: as §2

A value given as a limit tells only on which side of the number the result lay.

Turning to `O=C(NO)[C@]1(F)[C@H](c2ccccc2)[C@H]1c1ccc(-c2ncc(F)cn2)cc1`, the values for the Cmax/dose in [1], in series [3] and in [4] were 290 nM·kg/mg, 180 nM·kg/mg and 780 nM·kg/mg, respectively. The AUC/dose in series [2] was 640 nM·kg·h/mg; in series [7] it was 480 nM·kg·h/mg; in series [11], 1900 nM·kg·h/mg. In addition, the bioavailability (in general, dose-corrected exposure relative to a reference, in per cent) in [5] worked out at 79%. The Tmax (in general, the time at which the peak concentration occurs) is 30 min in series [6], 30 min in series [8] and 15 min in series [9]. Moreover, the Vd in [10] worked out at 5.1 L/kg. Moreover, the Papp A→B (commonly how fast a substance crosses the layer from the apical side) in series [12] was 41.8 ×10⁻⁶ cm/s.

Turning to `O=C(NO)[C@@H]1[C@H](c2ccccc2)[C@H]1c1ccc(-c2ncc(F)cn2)cc1`, the figures for the Cmax/dose in series [1], in [3] and in series [4] were 320 nM·kg/mg, 97 nM·kg/mg and 570 nM·kg/mg, respectively. The figures for the AUC/dose in series [2], in series [7] and in series [11] were 330 nM·kg·h/mg, 110 nM·kg·h/mg and 830 nM·kg·h/mg, respectively. The compound further had a bioavailability in [5] of 100%. For the same compound, the Tmax in series [6], in series [8] and in series [9] was 30 min each time. Moreover, in series [13], the Vd worked out at 4.1 L/kg.

On to `O=C(NO)[C@]1(F)[C@H](c2ccccc2)[C@H]1c1ccc(-c2ncc(OC(F)F)cn2)cc1`, for which the Cmax/dose in [1] amounted to 56 nM·kg/mg; in series [3], 150 nM·kg/mg; in [4], 120 nM·kg/mg. In addition, the values for the AUC/dose in [2], in [7] and in [11] were 300 nM·kg·h/mg, 660 nM·kg·h/mg and 580 nM·kg·h/mg, respectively. For the same compound, the Vd in series [14] was 10 L/kg. In series [5], this compound showed a bioavailability of 100%. For the same compound, the Tmax in series [6] was found to be 60 min; in series [8], 30 min; in series [9], 15 min. For the same compound, the Papp A→B in series [12] amounted to 19.2 ×10⁻⁶ cm/s.

For `Cc1cnc(-c2ccc([C@H]3[C@H](C(=O)NO)[C@@H]3c3ccccc3)cc2)nc1`, the Papp A→B in series [12] was 37.5 ×10⁻⁶ cm/s.

`O=C(NO)[C@@H]1[C@H](c2ccccc2)[C@H]1c1ccc(-c2nccc(C(F)(F)F)n2)cc1`: in series [12], the Papp A→B was determined as 11.4 ×10⁻⁶ cm/s.

Regarding `O=C(NO)[C@@H]1[C@H](c2ccccc2)[C@H]1c1ccc(-c2ncc(Cl)cn2)cc1`, in [12], the Papp A→B is 38 ×10⁻⁶ cm/s.

For the compound `O=C(NO)[C@@H]1[C@H](c2ccccc2)[C@H]1c1ccc(-c2ncc(OC(F)F)cn2)cc1`, in series [12], the Papp A→B is 12.9 ×10⁻⁶ cm/s.

With `Cc1cnc(-c2ccc([C@@H]3[C@@H](c4ccccc4)[C@@]3(F)C(=O)NO)cc2)nc1`, in series [12], the Papp A→B is 36.9 ×10⁻⁶ cm/s.

In the case of `O=C(NO)[C@]1(F)[C@H](c2ccccc2)[C@H]1c1ccc(-c2ncc(Cl)cn2)cc1`, the Papp A→B in [12] was less than 1 ×10⁻⁶ cm/s.

With `O=C(NO)[C@]1(F)[C@H](c2ccccc2)[C@H]1c1ccc(-c2nccc(C(F)(F)F)n2)cc1`, the Papp A→B in [12] was 7 ×10⁻⁶ cm/s.

With `O=C(NO)[C@]1(F)[C@H](c2ccccc2)[C@H]1c1ccc(-c2cnco2)cc1`, in [12], the Papp A→B was 48.7 ×10⁻⁶ cm/s.

Turning to `Cc1cnc(-c2ccc([C@@H]3[C@@H](c4ccccc4)[C@@]3(C)C(=O)NO)cc2)nc1`, the Papp A→B in series [12] stood at 39.1 ×10⁻⁶ cm/s.
